# Screening results: PubChem BioAssay, Johns Hopkins Ion Channel Center
# TRPC4 act = opens the mouse TRPC4 cation channel; Q9QUQ5; 0.49% of 310,000 active; AID 2237; HEK293 TRPC4beta/mu-opioid, Fluo4 calcium fluorescence; active compounds read high; B-score at 10 µM;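 active means B-score above 5 SD of library B-scores, and initial fluorescence ratio not above library mean plus 5 SD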;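 further: positive B-score marks a calcium rise read as TRPC4 activation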
#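 System – HEK293 cells stably co-expressing mouse TRPC4beta and mu-opioid receptor · Signal – Fluo4 calcium-sensitive dye fluorescence, kinetic, 1 Hz baseline · Benchmarks – buffer (low) and maximal DAMGO (high) · Read-out – B score of integrated fluorescence ratio per well · Incubation – dye loading 45 min room temperature, 110 s kinetic read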
# TRPC6 inhibitor = blocks the mouse TRPC6 cation channel | Q61143 | HEK293-TRPC6, membrane potential dye, ACh-evoked depolarization; active compounds read low | 1.1% of 310,000 active | B-score at 10 µM | AID 2553;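 active means B-score under library mean minus 3 SD, initial fluorescence not abnormally high, positive integrated signal ratio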;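 further: B-score derived from integrated fluorescence ratio over the kinetic read; more negative B-score means stronger inhibition of depolarization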
# TRPC4 inh = blocks the mouse TRPC4 cation channel; HEK293 TRPC4beta/mu-opioid, DAMGO-evoked Fluo4 calcium flux; active compounds read low; B-score at 10 µM; 0.39% of 300,000 active;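 active means B-score over 3 SD under the library average, no early fluorescence shift, positive overall ratio signal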
#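 Assay system: HEK293 cells with stable TRPC4beta plus mu-opioid receptor expression. Dosing: single dose. Measured by: Fluo4 Ca2+ flux fluorescence. Also added: DAMGO in two steps, submaximal then maximal. Read-out: B score from integrated Fluo4 fluorescence ratio.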
# Kir21 block = inhibitors of mouse Kir2.1 inward-rectifier potassium channel; B-score at 10 µM; HEK293-Kir2.1, FluxOR thallium flux fluorescence; active compounds read low; P35561; 0.85% of 310,000 active;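 active means fluorescence ratio B-score at or below minus 3 SD of library scores, with starting-brightness B-score within 2 SD, cut at about -4.2 in these data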;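 further: channel flux triggered by added potassium and thallium sulfate stimulus; B-score of peak minus minimum fluorescence over baseline after thallium stimulus; more negative B-score means stronger Kir2.1 block with less thallium influx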
# Target sequence (P35561 whole entry, looked up): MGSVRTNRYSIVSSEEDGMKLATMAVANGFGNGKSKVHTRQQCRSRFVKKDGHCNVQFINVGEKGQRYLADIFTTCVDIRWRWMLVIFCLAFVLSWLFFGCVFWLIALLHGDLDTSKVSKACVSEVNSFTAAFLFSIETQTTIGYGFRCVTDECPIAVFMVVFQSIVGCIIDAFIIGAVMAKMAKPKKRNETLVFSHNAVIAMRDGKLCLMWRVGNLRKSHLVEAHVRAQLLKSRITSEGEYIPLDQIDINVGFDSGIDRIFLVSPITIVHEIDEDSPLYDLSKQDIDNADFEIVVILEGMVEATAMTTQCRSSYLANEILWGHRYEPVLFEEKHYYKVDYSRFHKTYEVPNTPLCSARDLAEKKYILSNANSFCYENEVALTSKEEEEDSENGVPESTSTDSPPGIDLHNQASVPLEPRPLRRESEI
# TRPC4 potent = TRPC4 (mouse) allosteric potentiation. AID 2227. HEK293 TRPC4beta/mu-opioid, DAMGO EC20, Fluo-4 Ca2+ flux; active compounds read high. B-score at 10 µM. Q9QUQ5. 0.42% of 310,000 active;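 active means B-score of calcium response area above 5 SD of library B-scores, with initial fluorescence ratio within 5 SD of library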
# TRPC6 activator = activators of mouse TRPC6 channel; 0.13% of 310,000 active; B-score at 10 µM; HEK293-TRPC6 membrane potential dye fluorescence; active compounds read high; Q61143; AID 2550;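 active means B-score of the integrated fluorescence ratio above library mean plus 3 SD, and starting fluorescence ratio within library mean plus 5 SD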;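 further: higher score means more depolarization so channel activation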
# Hits are given with their value; . = inactive. Most compounds without a hit are left out; they make up all but 3% or so of the library.
SMILES,TRPC4 act,TRPC6 inhibitor,TRPC4 inh,Kir21 block,TRPC4 potent,TRPC6 activator
CCOc1ccc(-c2nnc(Nc3ccc(OC)c(C(=O)N4CCCCC4)c3)c3ccccc23)cc1,.,.,.,.,.,.
COc1cc(C(=S)N2CCOCC2)ccc1OC(=O)c1ccccc1,.,.,.,-5.1,.,.
O=C1CN(C(=O)c2cc3ccccc3oc2=O)C(c2ccc(F)cc2)c2cc(Br)ccc2N1 (stereo unspecified),.,.,.,.,.,.
O=C(CN1CCN(CCN2C(=O)c3cccc4cccc(c34)C2=O)CC1)c1ccc(F)cc1,.,.,.,.,.,.
CC(C)(c1ccccc1)c1ccc(OCC2CO2)cc1 (stereo unspecified),.,.,.,.,.,.
Cc1nnc(SCCn2c(N3CCCCC3)nc3c2c(=O)n(C)c(=O)n3C)s1,.,.,.,.,.,.
CN(Cc1ccccc1)C(=O)C1CCCN(Cc2ccc(Cl)cc2)C1 (stereo unspecified),.,.,.,-4.25,.,.
CCSc1nc(N)c2c3c(sc2n1)CN(C)CC3,.,-5.3,.,.,.,.
OC(CNCc1ccccc1F)(c1ccc(F)cc1)c1ccc(F)cc1,.,.,.,.,.,.
O=C(CN1CCN(Cc2ccc(Cl)cc2)C1=O)NCCCN1CCN(c2ccc(F)cc2)CC1,.,.,-6,.,.,.
CCc1ccc(NC(=O)C(=O)NCC2CCCN2S(=O)(=O)c2cccs2)cc1 (stereo unspecified),.,.,.,.,.,.
C=CCn1c(SCc2n[nH]c(=S)n2-c2ccccc2)nnc1-c1ccccc1,.,.,.,.,11,.
CN(C)C(CNC(=O)C1CC(=O)N(Cc2ccccc2)C1)c1ccccc1 (stereo unspecified),72,.,.,.,.,.
CCCC(=O)Nc1c(-c2ccccc2)c(=O)c(C)nn1-c1ccc(Cl)cc1,78,.,.,.,.,.
Cn1c(=O)c(C(=O)CN2CC(=O)Nc3ccccc32)c(N)n(Cc2ccccc2)c1=O,.,.,.,.,.,.
c1ccc(C2(CNc3ccccn3)CCCC2)cc1,.,.,.,-4.4,.,.
COc1ccc(NC(=O)NN2CCN(C)CC2)cc1OC,.,.,.,.,.,.
COCc1nnc(NC(C)=O)s1,.,.,.,.,.,.
Cc1cc(OCCCn2ccnc2)ccc1[N+](=O)[O-],43,.,.,.,21,.
COc1ccc(OC)c(C(=O)NC2CCSc3ccccc32)c1 (stereo unspecified),.,.,.,.,.,.
CCC(C)(C)c1ccc(OCCCC[n+]2cccc(C)c2C)c(C(C)(C)CC)c1,.,-5.3,.,-9.5,.,.
NNC(=O)c1[nH]c2ccc([N+](=O)[O-])cc2c1-c1ccccc1,.,.,-6,.,.,.
Cc1nc2ccccc2c(=O)n1NC(=O)c1cccc(Cl)c1,.,.,.,.,.,.
C=CCNC(=O)N1CCC(n2nccc2NC(=O)CCCc2ccccc2)CC1,.,.,.,.,.,.
COc1ccc(C)cc1C1=Nc2ccccc2C1(C)C,.,.,.,-5,.,.
SMILES,TRPC4 act,TRPC6 inhibitor,TRPC4 inh,Kir21 block,TRPC4 potent,TRPC6 activator
O=S(=O)(c1ccc(F)cc1)N1CCN=C1SCc1cccnc1,.,.,.,.,.,.
CCN(CC)CCn1c2ccccc2c2nc3ccccc3nc21,.,.,.,.,.,.
Cc1c(C)n(C)c2ccc(C(=O)NCCCN3CCN(c4ccc(F)cc4)CC3)cc12,.,.,.,-4.25,.,.
O=C(Cc1coc2cc3c(cc12)CCC3)NC1CCCCCCC1,.,.,.,.,.,.
C/C(=N/NC(=O)c1ccc(Cn2cccn2)o1)c1cccc(NC(=O)c2ccncc2)c1,62,.,-6,.,.,.
CCc1ccc(CCC(=O)Nc2ccc(C(C)=O)cc2)o1,.,.,.,.,.,.
C/C=C/c1ccc(OCCOCCNCc2ccccc2)c(OC)c1,.,.,.,-6.2,.,.
CC1=NN(c2ccccc2)C(=O)/C1=C/c1c(O)n(-c2ccc(F)c(Cl)c2)[nH]c1=O,.,.,-8,.,.,.
COc1ccc(CNCCc2ccc(Cl)cc2)cc1OCc1ccccc1,47,.,.,-6.39,.,.
O=C(NNC(=O)c1ccc(F)cc1F)c1ccc(-n2cnnn2)cc1,.,.,.,.,.,.
N#C/C(N=Nc1ccccc1O)=N\Nc1ccccc1O,.,.,.,.,.,.
Cc1ccccc1C(=O)NNC(=O)c1cccn1C,.,.,.,.,.,.
NC(=O)C(c1cccc(Cl)c1)c1ncc(C(F)(F)F)cc1Cl (stereo unspecified),.,.,.,.,15,.
CN1CCCN(S(=O)(=O)c2cccc(Cl)c2Cl)CC1,.,.,.,.,.,.
Cc1cccc(C(=O)Oc2cccc3c(O)cccc23)c1,.,.,.,.,.,.
CC(OC(=O)Cc1n[nH]c(=O)c2ccccc12)C(=O)Nc1cccc([N+](=O)[O-])c1 (stereo unspecified),.,.,.,.,11,.
COc1ccc(C(=O)Nc2nc(CC(=O)NCCc3ccccc3OC)cs2)cc1,.,.,.,.,.,.
Cc1cc(=O)oc2cc(N3C(=O)CC(Cc4ccccc4)C3=O)ccc12 (stereo unspecified),.,.,.,.,13,.
OC1(c2ccc3c(c2)OCO3)CCN(Cc2ccc(F)cc2)CC1,.,.,.,-4.5,.,.
CCOC(=O)c1c(-c2ccccc2)oc2ccc(O)c(CN(C)C)c12,.,.,.,-6.4,.,.
CC(C1CC2CCC1C2)n1c(-c2ccco2)n[nH]c1=S (stereo unspecified),.,.,.,-5.52,.,.
CCOc1ccccc1CN1CCNC(=O)C1CC(=O)NCCC1=CCCCC1 (stereo unspecified),.,.,.,.,.,.
